Data from ChEMBL document CHEMBL3808369, “Identification of Cyproheptadine as an Inhibitor of SET Domain Containing Lysine Methyltransferase 7/9 (Set7/9) That Regulates Estrogen-Dependent Transcription” (J Med Chem, 2016).
Calls of active or inactive are those of the source. The calls are words filed in the database; no cut-off is given here.

What was measured:
[1] = target: T1, Histone-lysine N-methyltransferase EHMT2 (Homo sapiens) (UniProt Q96KQ7); test: Inhibition of G9a (unknown origin) by AlphaELISA
T1 sequence (whole entry): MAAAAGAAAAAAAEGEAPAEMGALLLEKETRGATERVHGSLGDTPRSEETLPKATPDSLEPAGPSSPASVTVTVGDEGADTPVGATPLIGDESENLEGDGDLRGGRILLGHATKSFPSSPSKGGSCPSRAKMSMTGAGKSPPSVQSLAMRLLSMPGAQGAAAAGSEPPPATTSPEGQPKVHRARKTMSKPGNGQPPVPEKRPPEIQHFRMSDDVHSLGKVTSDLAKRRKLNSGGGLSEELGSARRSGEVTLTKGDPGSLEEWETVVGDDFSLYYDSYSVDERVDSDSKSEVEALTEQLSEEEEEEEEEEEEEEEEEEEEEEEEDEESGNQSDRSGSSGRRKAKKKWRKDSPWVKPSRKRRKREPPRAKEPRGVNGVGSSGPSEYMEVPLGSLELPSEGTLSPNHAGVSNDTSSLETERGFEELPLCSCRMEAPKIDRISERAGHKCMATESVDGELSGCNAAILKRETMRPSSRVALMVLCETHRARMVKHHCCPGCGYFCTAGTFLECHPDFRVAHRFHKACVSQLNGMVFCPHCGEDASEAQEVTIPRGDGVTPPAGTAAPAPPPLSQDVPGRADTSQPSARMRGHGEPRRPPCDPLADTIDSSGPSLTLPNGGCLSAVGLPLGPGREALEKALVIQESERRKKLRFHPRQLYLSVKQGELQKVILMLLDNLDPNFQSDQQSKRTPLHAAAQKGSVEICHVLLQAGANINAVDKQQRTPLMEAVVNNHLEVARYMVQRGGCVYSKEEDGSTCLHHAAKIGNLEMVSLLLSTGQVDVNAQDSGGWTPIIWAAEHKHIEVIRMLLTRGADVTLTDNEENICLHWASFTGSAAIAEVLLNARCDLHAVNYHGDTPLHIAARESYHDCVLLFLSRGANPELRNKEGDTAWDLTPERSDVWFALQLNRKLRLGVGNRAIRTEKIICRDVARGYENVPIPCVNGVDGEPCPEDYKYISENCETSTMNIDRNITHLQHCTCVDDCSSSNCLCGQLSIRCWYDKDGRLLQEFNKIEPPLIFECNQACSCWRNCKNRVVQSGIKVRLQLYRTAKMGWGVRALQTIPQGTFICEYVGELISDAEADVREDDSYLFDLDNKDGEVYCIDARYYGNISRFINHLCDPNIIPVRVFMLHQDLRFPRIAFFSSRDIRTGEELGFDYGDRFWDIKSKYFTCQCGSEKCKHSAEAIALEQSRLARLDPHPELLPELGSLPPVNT

[2] = target: T2, Histone-lysine N-methyltransferase SETD7 (Homo sapiens) (UniProt Q8WTS6); test: Inhibition of recombinant his-tagged Set7/9 (unknown origin) expressed in Escherichia coli BL21 (DE3) using GST-fused histone H3 (1 to 57 residues) as substrate preincubated for 1 hr followed by substrate addition measured after 1 hr by Western blot analysis
T2 sequence (whole entry): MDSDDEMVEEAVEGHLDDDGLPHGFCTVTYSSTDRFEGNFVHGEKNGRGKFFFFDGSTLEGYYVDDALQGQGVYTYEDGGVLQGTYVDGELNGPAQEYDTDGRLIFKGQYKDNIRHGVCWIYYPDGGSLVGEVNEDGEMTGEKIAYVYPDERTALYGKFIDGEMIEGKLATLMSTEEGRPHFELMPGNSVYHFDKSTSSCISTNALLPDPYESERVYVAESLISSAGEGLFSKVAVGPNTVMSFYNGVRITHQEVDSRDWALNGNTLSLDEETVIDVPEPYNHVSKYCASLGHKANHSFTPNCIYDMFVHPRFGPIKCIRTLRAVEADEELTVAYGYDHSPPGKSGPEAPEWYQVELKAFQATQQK
Procedure, shortened: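 His-Set7/9 (0.2 μg/μL) preincubated with or without inhibitor in HMT buffer for 1 h. Then 1 mM SAM and 0.01 μg/μL GST-histone H3 (1−57) were added and incubated 1 h at 37 °C. Reactions were stopped in SDS loading buffer and immunoblotted with an anti-H3K4me1 antibody.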

[3] = target: T3, Histone-lysine N-methyltransferase SETD7 (Homo sapiens, UniProt Q8WTS6); test: Inhibition of recombinant Set7/9 (unknown origin) expressed in Escherichia coli BL21 (DE3) using biotinylated histone H3-derived peptide/SAM as substrate by alphaLISA
T3 sequence (Q8WTS6 whole entry): T2 sequence (whole entry)

[4] = target: T2, Histone-lysine N-methyltransferase SETD7 (Homo sapiens); test: Inhibition of Set7/9 in human MCF7 cells assessed as reduction of ERalpha expression at 43 uM by immunoblotting analysis; format: cell-based; conditions: TDE = time-dependent effect
Procedure, shortened: (§1)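 MCF7 cells (1 × 10^5 per well) treated either with a concentration series for 48 h or with 43 μM over a time course. RIPA-sonicated lysates were immunoblotted for ERα with enhanced chemiluminescence readout.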

MCF7 = test: Effect on ERalpha mRNA expression in human MCF7 cells at 4.3 to 43 uM after 48 hrs by RT-PCR analysis; format: functional, cell-based
Procedure, shortened: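 MCF7 cells were treated with or without compound for 48 h. Total RNA was isolated with TRIzol. ERα and GAPDH mRNA levels were measured by semiquantitative RT-PCR.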

[5] = target: T2, Histone-lysine N-methyltransferase SETD7 (Homo sapiens); test: Inhibition of Set7/9 in human MCF7 cells assessed as suppression of beta-estradiol-induced cell viability incubated for 4 days by haemocytometer; format: cell-based
Procedure, shortened: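 MCF7 cells (1.5 × 10^4 per well) switched to estrogen-free medium after 24 h. Drug added with or without 10 nM β-estradiol, 4 days' incubation. Cells counted by hemocytometer. Four independent assays.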

[6] = target: T2, Histone-lysine N-methyltransferase SETD7 (Homo sapiens); test: Inhibition of Set7/9 in human MCF7 cells assessed as reduction of ERalpha expression after 48 hrs by immunoblotting analysis; format: cell-based; procedure, shortened: as §1
[7] = target: T2, Histone-lysine N-methyltransferase SETD7 (Homo sapiens); test: Inhibition of Set7/9 in human MCF7 cells assessed as suppression of beta-estradiol-induced ERE promoter activation at 14 to 43 uM preincubated for 18 hrs followed by beta-estradiol addition measured after 24 hrs by luciferase reporter gene assay; format: cell-based
Procedure, shortened: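 MCF7 cells held in estrogen-free medium (phenol red-free RPMI, 10% charcoal-stripped FBS) for 3 days. Cells were then transfected with a 3×ERE firefly luciferase reporter plus a TK-Renilla control. Drug added 6 h later; after 18 h, ±10 nM β-estradiol for 24 h. Firefly signal normalised to Renilla, expressed as fold over unstimulated cells. Four independent assays.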

inhibition [1]: Active
inhibition [2]: Active
IC50 [3]: 1000 nM
inhibition [4]: tde
inhibition [6]: Dose-dependent effect
inhibition [7]: Active
Compound: CN1CCC(=C2c3ccccc3C=Cc3ccccc32)CC1 [CYPROHEPTADINE]
Activity (MCF7): inactive
inhibition [5]: Dose-dependent effect
